Data published in ChEMBL document CHEMBL3286317, “Synthesis and biological evaluation of a unique heparin mimetic hexasaccharide for structure-activity relationship studies” (J Med Chem, 2014).
Calls of active or inactive are those of the source. The calls are words filed in the database; no cut-off is given here.

Legend:
[1] = Binding affinity to human recombinant IL-23 by surface plasmon resonance assay
Method in brief: (§1)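 Biotinylated low-molecular-weight heparin was captured on a neutravidin surface. Protein at varying concentrations was mixed with a hexasaccharide dilution series and injected. Free protein was read from a quadratic slope-vs-concentration standard curve. KD = [P_free][H_total]/[P_bound], averaged over three hexasaccharide concentrations.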

[2] = molecular target: T1, Heparanase (Homo sapiens) (UniProt Q9Y251); test: Inhibition of recombinant heparanase (unknown origin) using biotin-cryptate-labeled heparan sulfate as substrate at 0.03 to 8 mg/ml preincubated for 15 mins prior to substrate challenge by TR-FRET assay
T1 sequence (whole entry): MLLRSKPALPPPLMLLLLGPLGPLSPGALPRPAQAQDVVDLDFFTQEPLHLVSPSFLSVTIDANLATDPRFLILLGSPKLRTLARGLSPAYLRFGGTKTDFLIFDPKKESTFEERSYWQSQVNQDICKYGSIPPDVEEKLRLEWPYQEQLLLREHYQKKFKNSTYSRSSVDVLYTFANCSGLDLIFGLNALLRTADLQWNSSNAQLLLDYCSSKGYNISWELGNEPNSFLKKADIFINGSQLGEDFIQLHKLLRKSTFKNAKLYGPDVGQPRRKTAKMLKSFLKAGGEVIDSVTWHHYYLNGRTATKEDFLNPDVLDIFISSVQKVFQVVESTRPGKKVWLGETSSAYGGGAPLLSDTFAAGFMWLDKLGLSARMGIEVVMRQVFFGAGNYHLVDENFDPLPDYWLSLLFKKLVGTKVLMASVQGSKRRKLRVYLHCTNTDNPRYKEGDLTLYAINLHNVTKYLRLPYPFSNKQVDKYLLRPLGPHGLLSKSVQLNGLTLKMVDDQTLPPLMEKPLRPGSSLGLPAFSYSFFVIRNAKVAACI
Method in brief: (§2)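 Recombinant heparanase was preincubated with compound at various concentrations for 15 min at 37 °C. It was then added to biotin-cryptate-labeled heparan sulfate substrate with streptavidin-XL665 for 1 h at 37 °C. Read-out was TR-FRET between europium cryptate and XL665.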

[3] = molecular target: T2, Interferon gamma (Homo sapiens, UniProt P01579); test: Binding affinity to human recombinant IFN-gamma by surface plasmon resonance assay; method in brief: as §1
T2 sequence (P01579 whole entry): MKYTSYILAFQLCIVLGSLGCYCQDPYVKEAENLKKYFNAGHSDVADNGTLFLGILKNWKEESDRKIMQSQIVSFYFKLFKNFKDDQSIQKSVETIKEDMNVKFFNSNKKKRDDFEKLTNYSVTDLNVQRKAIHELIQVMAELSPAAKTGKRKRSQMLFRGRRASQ

[4] = molecular target: T3, C-X-C motif chemokine 2 (Homo sapiens, UniProt P19875); test: Binding affinity to human recombinant CXCL2 by surface plasmon resonance assay; method in brief: as §1
T3 sequence (P19875 whole entry): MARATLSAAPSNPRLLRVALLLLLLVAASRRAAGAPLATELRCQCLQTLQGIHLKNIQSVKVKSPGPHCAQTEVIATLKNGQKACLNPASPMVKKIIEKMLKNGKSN

[5] = molecular target: T4, Secreted frizzled-related protein 1 (Homo sapiens, UniProt Q8N474); test: Binding affinity to human recombinant sFRP1 by surface plasmon resonance assay; method in brief: as §1
T4 sequence (Q8N474 whole entry): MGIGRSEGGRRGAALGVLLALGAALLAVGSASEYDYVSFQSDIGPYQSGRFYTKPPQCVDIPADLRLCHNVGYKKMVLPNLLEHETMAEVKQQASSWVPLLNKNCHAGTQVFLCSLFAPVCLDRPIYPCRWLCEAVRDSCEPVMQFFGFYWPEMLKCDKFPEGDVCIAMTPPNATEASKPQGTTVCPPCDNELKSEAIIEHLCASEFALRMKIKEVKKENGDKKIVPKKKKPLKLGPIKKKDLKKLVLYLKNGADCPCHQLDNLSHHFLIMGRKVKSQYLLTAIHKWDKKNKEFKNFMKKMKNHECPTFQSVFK

[6] = molecular target: Fibroblast growth factor 1 (Homo sapiens, UniProt P05230); test: Binding affinity to human recombinant FGF1 by surface plasmon resonance assay; method in brief: as §1
Sequence of Fibroblast growth factor 1 (P05230 whole entry): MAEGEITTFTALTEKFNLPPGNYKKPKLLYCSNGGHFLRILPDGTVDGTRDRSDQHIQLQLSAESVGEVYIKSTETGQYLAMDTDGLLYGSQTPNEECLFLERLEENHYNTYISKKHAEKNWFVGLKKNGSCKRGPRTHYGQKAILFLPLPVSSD

[7] = molecular target: T1, Heparanase (Homo sapiens); test: Inhibition of recombinant heparanase (unknown origin) using biotin-cryptate-labeled heparan sulfate as substrate at 8.3 mg/ml preincubated for 15 mins prior to substrate challenge by TR-FRET assay; method in brief: as §2
[8] = molecular target: Stromal cell-derived factor 1 (Homo sapiens, UniProt P48061); test: Binding affinity to human recombinant CXCL12 by surface plasmon resonance assay; method in brief: as §1
Sequence of Stromal cell-derived factor 1 (P48061 whole entry): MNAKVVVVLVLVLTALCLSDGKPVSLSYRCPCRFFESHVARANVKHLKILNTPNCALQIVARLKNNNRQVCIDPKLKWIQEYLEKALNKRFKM

[9] = molecular target: T1, Heparanase (Homo sapiens); test: Inhibition of recombinant heparanase (unknown origin) using biotin-cryptate-labeled heparan sulfate as substrate at 4.2 mg/ml preincubated for 15 mins prior to substrate challenge by TR-FRET assay; method in brief: as §2
[10] = molecular target: T5, Platelet factor 4 (Homo sapiens, UniProt P02776); test: Binding affinity to human recombinant CXCL4 by surface plasmon resonance assay; method in brief: as §1
T5 sequence (P02776 whole entry): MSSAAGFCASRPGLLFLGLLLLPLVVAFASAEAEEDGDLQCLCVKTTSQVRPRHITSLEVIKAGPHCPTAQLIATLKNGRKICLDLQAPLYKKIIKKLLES

[11] = molecular target: Protein Wnt-3a (Homo sapiens, UniProt P56704); test: Binding affinity to human recombinant WNT3A by surface plasmon resonance assay; method in brief: as §1
Sequence of Protein Wnt-3a (P56704 whole entry): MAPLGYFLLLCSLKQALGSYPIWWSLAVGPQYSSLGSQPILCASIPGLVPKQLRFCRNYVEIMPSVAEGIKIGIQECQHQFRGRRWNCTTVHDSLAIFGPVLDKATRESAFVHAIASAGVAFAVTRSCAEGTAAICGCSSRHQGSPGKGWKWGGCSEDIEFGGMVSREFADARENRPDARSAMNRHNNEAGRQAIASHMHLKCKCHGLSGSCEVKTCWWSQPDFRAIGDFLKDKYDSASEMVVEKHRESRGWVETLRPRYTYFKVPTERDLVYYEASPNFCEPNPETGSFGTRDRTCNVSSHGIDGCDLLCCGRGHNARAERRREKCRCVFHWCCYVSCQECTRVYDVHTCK

[12] = molecular target: C-C motif chemokine 2 (Homo sapiens, UniProt P13500); test: Binding affinity to human recombinant CCL2 by surface plasmon resonance assay; method in brief: as §1
Sequence of C-C motif chemokine 2 (P13500 whole entry): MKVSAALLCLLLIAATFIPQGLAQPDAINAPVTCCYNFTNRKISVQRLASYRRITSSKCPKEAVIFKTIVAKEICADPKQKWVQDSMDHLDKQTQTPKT

| Structure (SMILES) | Kd [1] [µM] | inhibition [2] | Kd [3] [µM] | Kd [4] [µM] | Kd [5] [µM] | Kd [6] [µM] | Imax [7] [%] | Kd [8] [µM] | Imax [9] [%] | Kd [10] [µM] | Kd [11] [µM] | Kd [12] [µM] |
| --- | --- | --- | --- | --- | --- | --- | --- | --- | --- | --- | --- | --- |
| NCCCCCO[C@H]1O[C@H](CO)[C@@H](O[C@@H]2O[C@@H](C(=O)O)[C@@H](O[C@H]3O[C@H](CO)[C@@H](O[C@@H]4O[C@@H](C(=O)O)[C@@H](O[C@H]5O[C@H](CO)[C@@H](O[C@@H]6O[C@@H](C(=O)O)[C@@H](O)[C@H](O)[C@H]6OS(=O)(=O)O)[C@H](O)[C@H]5NS(=O)(=O)O)[C@H](O)[C@H]4OS(=O)(=O)O)[C@H](O)[C@H]3NS(=O)(=O)O)[C@H](O)[C@H]2OS(=O)(=O)O)[C@H](O)[C@H]1NS(=O)(=O)O | 7 | Active | 10 | 250000 | 9 | 8 | – | – | – | – | – | – |
| CCCCCO[C@H]1O[C@H](COS(=O)(=O)O)[C@@H](O[C@@H]2O[C@@H](C(=O)O)[C@@H](O[C@H]3O[C@H](COS(=O)(=O)O)[C@@H](O[C@@H]4O[C@@H](C(=O)O)[C@@H](O[C@H]5O[C@H](COS(=O)(=O)O)[C@@H](O[C@@H]6O[C@@H](C(=O)O)[C@@H](O)[C@H](O)[C@H]6OS(=O)(=O)O)[C@H](O)[C@H]5NC(C)=O)[C@H](O)[C@H]4OS(=O)(=O)O)[C@H](O)[C@H]3NC(C)=O)[C@H](O)[C@H]2OS(=O)(=O)O)[C@H](O)[C@H]1NC(C)=O | – | Active | – | 250000 | – | – | 30.7 | 77 | – | – | – | – |
| CCCCCO[C@H]1O[C@H](COS(=O)(=O)O)[C@@H](O[C@@H]2O[C@@H](C(=O)O)[C@@H](O[C@H]3O[C@H](COS(=O)(=O)O)[C@@H](O[C@@H]4O[C@@H](C(=O)O)[C@@H](O[C@H]5O[C@H](COS(=O)(=O)O)[C@@H](O[C@@H]6O[C@@H](C(=O)O)[C@@H](O)[C@H](O)[C@H]6OS(=O)(=O)O)[C@H](O)[C@H]5NC(C)=O)[C@H](O)[C@H]4OS(=O)(=O)O)[C@H](O)[C@H]3NS(=O)(=O)O)[C@H](O)[C@H]2O)[C@H](O)[C@H]1NC(C)=O | 4 | – | 7 | 250000 | – | – | – | 24 | 47.2 | 3 | 18 | 61 |
